The results in this text go back to ChEMBL document CHEMBL4321879, “Novel Class of Colony-Stimulating Factor 1 Receptor Kinase Inhibitors Based on an o-Aminopyridyl Alkynyl Scaffold as Potential Treatment for Inflammatory Disorders” (J Med Chem, 2020).

Series [1] is described as follows: MRT (infinity) in Sprague-Dawley rat at 2 mg/kg, iv administered […] by LC-MS/MS analysis. The note with it: in vivo. In kind it is ADME, organism-based. The method, boiled down: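 Male SD rats (200 ± 20 g), fasted 12 h, n = 3; single intravenous dose of 2 mg/kg in DMSO/EtOH/PEG300/saline (5/5/40/50). Femoral vein blood at 15–1440 min; plasma precipitated with methanol containing internal standard, assayed by LC–MS/MS; noncompartmental analysis (MRT = AUMC/AUC, Vss = CL × MRT).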

The target in series [2] is Tyrosine-protein kinase BTK (Homo sapiens) (UniProt Q06187). In words: Inhibition of recombinant human full-length N-terminal His6-tagged BTK expressed in baculovirus infected Sf21 insect cells at 100 nM using poly (Glu, Tyr)4:1 as substrate measured after 1 hr by ELISA relative to control. The method, boiled down: (§1)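 ELISA kinase assay: recombinant kinase added to wells precoated with poly(Glu,Tyr)4:1 and incubated with compound in reaction buffer containing 5 μM ATP, 37 °C for 1 h; wells then washed before antibody detection.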
Tyrosine-protein kinase BTK (Homo sapiens), sequence (Q06187 whole entry): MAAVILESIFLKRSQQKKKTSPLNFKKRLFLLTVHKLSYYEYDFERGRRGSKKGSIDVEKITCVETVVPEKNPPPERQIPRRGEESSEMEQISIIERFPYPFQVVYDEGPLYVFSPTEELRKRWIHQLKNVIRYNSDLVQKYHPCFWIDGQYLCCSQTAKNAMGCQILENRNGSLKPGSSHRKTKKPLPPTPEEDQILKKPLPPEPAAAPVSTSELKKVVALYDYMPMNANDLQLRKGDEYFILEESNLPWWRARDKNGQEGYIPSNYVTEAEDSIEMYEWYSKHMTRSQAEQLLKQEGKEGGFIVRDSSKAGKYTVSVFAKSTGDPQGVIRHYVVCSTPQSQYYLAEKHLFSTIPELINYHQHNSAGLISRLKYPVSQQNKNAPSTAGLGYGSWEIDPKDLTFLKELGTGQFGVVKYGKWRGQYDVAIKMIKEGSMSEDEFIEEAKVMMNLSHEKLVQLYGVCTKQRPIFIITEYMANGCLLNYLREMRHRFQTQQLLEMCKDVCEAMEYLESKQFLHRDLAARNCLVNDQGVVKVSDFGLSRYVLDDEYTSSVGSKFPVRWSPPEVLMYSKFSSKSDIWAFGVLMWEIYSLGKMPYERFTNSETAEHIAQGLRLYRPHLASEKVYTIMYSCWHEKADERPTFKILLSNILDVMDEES

The target in series [3] is Tyrosine-protein kinase ABL1 (Homo sapiens) (UniProt P00519). Nature of the series: Inhibition of recombinant human N-terminal His6-tagged Abl (27 to end residues) expressed in baculovirus infected Sf21 insect cells at 100 nM using poly (Glu, Tyr)4:1 as substrate measured after 1 hr by ELISA relative to control. Put shortly: (§2)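 Recombinant kinase was incubated with compound in reaction buffer containing 5 μM ATP, in wells precoated with poly(Glu,Tyr) 4:1, for 1 h at 37 °C. Phosphorylation was detected by ELISA.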
Tyrosine-protein kinase ABL1 (Homo sapiens), sequence (P00519 whole entry): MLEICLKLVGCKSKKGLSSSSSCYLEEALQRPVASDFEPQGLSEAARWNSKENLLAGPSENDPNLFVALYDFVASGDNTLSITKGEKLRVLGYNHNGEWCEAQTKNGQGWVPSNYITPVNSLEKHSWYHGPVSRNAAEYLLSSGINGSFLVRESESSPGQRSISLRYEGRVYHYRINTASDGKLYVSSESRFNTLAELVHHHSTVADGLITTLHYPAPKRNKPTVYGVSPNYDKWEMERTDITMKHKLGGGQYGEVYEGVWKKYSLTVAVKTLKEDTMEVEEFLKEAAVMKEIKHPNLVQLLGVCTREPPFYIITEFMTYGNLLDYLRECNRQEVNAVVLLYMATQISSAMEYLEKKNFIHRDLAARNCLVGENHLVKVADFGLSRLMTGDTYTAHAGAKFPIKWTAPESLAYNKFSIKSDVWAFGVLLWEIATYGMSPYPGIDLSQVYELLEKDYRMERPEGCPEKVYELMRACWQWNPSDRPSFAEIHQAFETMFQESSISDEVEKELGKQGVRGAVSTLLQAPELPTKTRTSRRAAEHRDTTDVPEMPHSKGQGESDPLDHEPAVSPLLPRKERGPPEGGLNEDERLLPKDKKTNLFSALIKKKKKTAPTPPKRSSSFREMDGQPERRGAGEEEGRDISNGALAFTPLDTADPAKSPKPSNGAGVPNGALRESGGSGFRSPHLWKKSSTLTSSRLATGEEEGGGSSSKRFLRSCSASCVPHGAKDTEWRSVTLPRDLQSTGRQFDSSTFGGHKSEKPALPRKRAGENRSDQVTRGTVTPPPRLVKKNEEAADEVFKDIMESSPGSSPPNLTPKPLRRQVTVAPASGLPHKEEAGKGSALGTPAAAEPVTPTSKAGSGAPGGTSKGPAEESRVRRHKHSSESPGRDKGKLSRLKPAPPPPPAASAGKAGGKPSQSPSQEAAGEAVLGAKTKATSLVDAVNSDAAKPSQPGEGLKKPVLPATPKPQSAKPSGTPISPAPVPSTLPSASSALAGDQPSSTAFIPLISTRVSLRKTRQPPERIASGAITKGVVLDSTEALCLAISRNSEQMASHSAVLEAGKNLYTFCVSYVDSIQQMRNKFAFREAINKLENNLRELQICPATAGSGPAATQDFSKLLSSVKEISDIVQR

Series [4] concerns the target Activated CDC42 kinase 1 (Homo sapiens) (UniProt Q07912). Nature of the series: Inhibition of recombinant human N-terminal GST-tagged ACK1 (1 to 389 residues) expressed in baculovirus infected Sf21 insect cells at 1000 nM using poly (Glu, Tyr)4:1 as substrate measured after 1 hr by ELISA relative to control. The method, boiled down:
as §2

Series [5] has as its target Voltage-gated inwardly rectifying potassium channel KCNH2 (Homo sapiens, UniProt Q12809). Nature of the series: Inhibition of human ERG by Qpatch automatic patch-clamp assays.
The target in series [6] is Focal adhesion kinase 1 (Homo sapiens) (UniProt Q05397). In words: Inhibition of recombinant human N-terminal His6-tagged FAK (411 to 686 residues) expressed in baculovirus infected Sf21 insect cells at 1000 nM using poly (Glu, Tyr)4:1 as substrate measured after 1 hr by ELISA relative to control. Put shortly: as §2
Series [7] has as its target Tyrosine-protein kinase BTK (Homo sapiens) (UniProt Q06187). Nature of the series: Inhibition of recombinant human full-length N-terminal His6-tagged BTK expressed in baculovirus infected Sf21 insect cells at 1000 nM using poly (Glu, Tyr)4:1 as substrate measured after 1 hr by ELISA relative to control. The method, boiled down: as §1
Series [8] concerns the target Vascular endothelial growth factor receptor 2 (Homo sapiens) (UniProt P35968). In words: Inhibition of recombinant human VEGFR2 (D1-7) expressed in Spodoptera frugiperda insect cells at 10 nM using poly (Glu, Tyr)4:1 as substrate measured after 1 hr by ELISA relative to control. The method, boiled down: as §1
The target in series [9] is Proto-oncogene tyrosine-protein kinase receptor Ret (Homo sapiens) (UniProt P07949). Nature of the series: Inhibition of recombinant human N-terminal GST-tagged RET (658 to end residues) expressed in baculovirus infected Sf21 insect cells at 100 nM using poly (Glu, Tyr)4:1 as substrate measured after 1 hr by ELISA relative to control. Put shortly: as §2
The target in series [10] is T1, Fibroblast growth factor receptor 2 (Homo sapiens, UniProt P21802). In words: Inhibition of recombinant human N-terminal His6-tagged FGFR2 (456 to 770 residues) expressed in baculovirus infected Sf21 insect cells at 100 nM using poly (Glu, Tyr)4:1 as substrate measured after 1 hr by ELISA relative to control. Put shortly:
as §2
Target sequence in this assay (P21802 22-821 limits assumed): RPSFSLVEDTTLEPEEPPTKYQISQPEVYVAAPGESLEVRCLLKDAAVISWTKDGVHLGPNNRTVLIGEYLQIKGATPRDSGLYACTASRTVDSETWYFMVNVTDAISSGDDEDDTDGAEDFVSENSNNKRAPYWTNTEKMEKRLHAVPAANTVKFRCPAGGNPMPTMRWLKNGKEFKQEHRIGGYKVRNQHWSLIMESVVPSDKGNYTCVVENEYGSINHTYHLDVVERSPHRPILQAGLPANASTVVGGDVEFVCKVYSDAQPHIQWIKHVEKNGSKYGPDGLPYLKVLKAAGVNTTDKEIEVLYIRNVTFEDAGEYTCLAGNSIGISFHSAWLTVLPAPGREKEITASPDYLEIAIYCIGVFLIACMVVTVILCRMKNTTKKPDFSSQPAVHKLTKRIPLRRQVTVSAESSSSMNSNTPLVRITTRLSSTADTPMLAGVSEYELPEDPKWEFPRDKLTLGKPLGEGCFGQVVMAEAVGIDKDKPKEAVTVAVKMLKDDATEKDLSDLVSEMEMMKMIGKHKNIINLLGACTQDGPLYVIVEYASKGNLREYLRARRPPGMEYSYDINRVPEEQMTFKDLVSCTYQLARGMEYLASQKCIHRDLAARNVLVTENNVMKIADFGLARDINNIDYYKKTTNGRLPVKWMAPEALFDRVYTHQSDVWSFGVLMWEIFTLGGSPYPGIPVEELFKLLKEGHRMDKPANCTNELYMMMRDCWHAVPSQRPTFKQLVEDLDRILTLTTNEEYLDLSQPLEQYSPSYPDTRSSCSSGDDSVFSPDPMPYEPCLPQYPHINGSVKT

Series [11] deals with T2, Fibroblast growth factor receptor 1 (Homo sapiens, UniProt P11362). In words: Inhibition of recombinant human N-terminal GST-tagged FGFR1 (456 to 765 residues) expressed in baculovirus infected Sf21 insect cells using poly (Glu, Tyr)4:1 as substrate measured after 1 hr by ELISA. Put shortly: as §2
Series [12] addresses T1, Fibroblast growth factor receptor 2. Nature of the series: Inhibition of recombinant human N-terminal His6-tagged FGFR2 (456 to 770 residues) expressed in baculovirus infected Sf21 insect cells at 1000 nM using poly (Glu, Tyr)4:1 as substrate measured after 1 hr by ELISA relative to control. The method, boiled down:
as §2
Target sequence in this assay (P21802 22-821 limits assumed): as above

In series [13] the target is T2, Fibroblast growth factor receptor 1. Nature of the series: Inhibition of recombinant human N-terminal GST-tagged FGFR1 (456 to 765 residues) expressed in baculovirus infected Sf21 insect cells at 1000 nM using poly (Glu, Tyr)4:1 as substrate measured after 1 hr by ELISA relative to control. Put shortly:
as §2
Target sequence in this assay (P11362 22-822 limits assumed): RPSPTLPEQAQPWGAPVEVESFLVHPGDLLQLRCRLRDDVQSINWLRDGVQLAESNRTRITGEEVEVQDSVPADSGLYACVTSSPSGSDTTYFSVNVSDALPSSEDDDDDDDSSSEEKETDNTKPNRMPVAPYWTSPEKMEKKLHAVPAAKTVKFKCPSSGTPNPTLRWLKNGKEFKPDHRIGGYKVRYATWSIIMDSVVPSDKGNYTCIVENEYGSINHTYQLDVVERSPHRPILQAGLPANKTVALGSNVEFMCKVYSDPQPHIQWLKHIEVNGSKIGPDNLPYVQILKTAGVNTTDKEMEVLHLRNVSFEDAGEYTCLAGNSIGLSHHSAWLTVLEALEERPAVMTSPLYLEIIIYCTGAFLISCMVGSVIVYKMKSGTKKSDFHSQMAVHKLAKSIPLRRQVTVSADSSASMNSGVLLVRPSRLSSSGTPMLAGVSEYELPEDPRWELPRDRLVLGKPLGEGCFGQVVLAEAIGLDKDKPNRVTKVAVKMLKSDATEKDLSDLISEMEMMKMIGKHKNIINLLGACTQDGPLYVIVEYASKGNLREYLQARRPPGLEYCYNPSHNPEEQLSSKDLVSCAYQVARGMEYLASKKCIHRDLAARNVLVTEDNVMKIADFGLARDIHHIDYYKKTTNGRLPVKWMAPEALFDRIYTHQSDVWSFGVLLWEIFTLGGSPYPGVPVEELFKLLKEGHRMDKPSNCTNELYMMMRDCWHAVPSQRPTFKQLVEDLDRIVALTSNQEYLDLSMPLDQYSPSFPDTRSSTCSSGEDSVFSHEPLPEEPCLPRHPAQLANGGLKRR

Series [14] addresses Tyrosine-protein kinase ABL1 (Homo sapiens) (UniProt P00519). Nature of the series: Inhibition of recombinant human N-terminal His6-tagged Abl (27 to end residues) expressed in baculovirus infected Sf21 insect cells at 1000 nM using poly (Glu, Tyr)4:1 as substrate measured after 1 hr by ELISA relative to control. Put shortly:
as §2

Series [15] is described as follows: Oral bioavailability in Sprague-Dawley rat at 5 mg/kg administered via gavage by LC-MS/MS analysis. In kind it is ADME, organism-based. The note with it: in vivo. The method, boiled down: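 Male SD rats (n = 3 per route), fasted 12 h; 5 mg/kg oral gavage (DMSO/HPMC 5/95) versus 2 mg/kg iv (DMSO/EtOH/PEG300/saline). Plasma sampled 15–1440 min, LC–MS/MS; F = AUC0–∞(oral)/AUC0–∞(iv) × dose(iv)/dose(oral) × 100%.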

Series [16] concerns the target T1, Fibroblast growth factor receptor 2. In words: Inhibition of recombinant human N-terminal His6-tagged FGFR2 (456 to 770 residues) expressed in baculovirus infected Sf21 insect cells using poly (Glu, Tyr)4:1 as substrate measured after 1 hr by ELISA. The method, boiled down: as §2
Series [17] concerns the target Epidermal growth factor receptor (Homo sapiens) (UniProt P00533). In words: Inhibition of recombinant human N-terminal GST-tagged EGFR (696 to end residues) expressed in baculovirus infected Sf21 insect cells at 1000 nM using poly (Glu, Tyr)4:1 as substrate measured after 1 hr by ELISA relative to control. The method, boiled down:
as §2

For series [18], the target named is Receptor tyrosine-protein kinase erbB-4 (Homo sapiens) (UniProt Q15303). Nature of the series: Inhibition of recombinant human N-terminal His6-tagged Erbb4 (706 to 991 residues) expressed in baculovirus infected Sf21 insect cells at 100 nM using poly (Glu, Tyr)4:1 as substrate measured after 1 hr by ELISA relative to control. Put shortly:
as §2

Series [19] deals with T2, Fibroblast growth factor receptor 1. Nature of the series: Inhibition of recombinant human N-terminal GST-tagged FGFR1 (456 to 765 residues) expressed in baculovirus infected Sf21 insect cells at 100 nM using poly (Glu, Tyr)4:1 as substrate measured after 1 hr by ELISA relative to control. Put shortly:
as §2
Target sequence in this assay (P11362 22-822 limits assumed): as above

Series [20] deals with Platelet-derived growth factor receptor alpha (Homo sapiens) (UniProt P16234). In words: Inhibition of recombinant human N-terminal His6-tagged PDGFRalpha (550 to end residues) expressed in baculovirus infected Sf21 insect cells at 1000 nM using poly (Glu, Tyr)4:1 as substrate measured after 1 hr by ELISA relative to control. Put shortly:
as §1

Platelet-derived growth factor receptor alpha (Homo sapiens), sequence (P16234 whole entry): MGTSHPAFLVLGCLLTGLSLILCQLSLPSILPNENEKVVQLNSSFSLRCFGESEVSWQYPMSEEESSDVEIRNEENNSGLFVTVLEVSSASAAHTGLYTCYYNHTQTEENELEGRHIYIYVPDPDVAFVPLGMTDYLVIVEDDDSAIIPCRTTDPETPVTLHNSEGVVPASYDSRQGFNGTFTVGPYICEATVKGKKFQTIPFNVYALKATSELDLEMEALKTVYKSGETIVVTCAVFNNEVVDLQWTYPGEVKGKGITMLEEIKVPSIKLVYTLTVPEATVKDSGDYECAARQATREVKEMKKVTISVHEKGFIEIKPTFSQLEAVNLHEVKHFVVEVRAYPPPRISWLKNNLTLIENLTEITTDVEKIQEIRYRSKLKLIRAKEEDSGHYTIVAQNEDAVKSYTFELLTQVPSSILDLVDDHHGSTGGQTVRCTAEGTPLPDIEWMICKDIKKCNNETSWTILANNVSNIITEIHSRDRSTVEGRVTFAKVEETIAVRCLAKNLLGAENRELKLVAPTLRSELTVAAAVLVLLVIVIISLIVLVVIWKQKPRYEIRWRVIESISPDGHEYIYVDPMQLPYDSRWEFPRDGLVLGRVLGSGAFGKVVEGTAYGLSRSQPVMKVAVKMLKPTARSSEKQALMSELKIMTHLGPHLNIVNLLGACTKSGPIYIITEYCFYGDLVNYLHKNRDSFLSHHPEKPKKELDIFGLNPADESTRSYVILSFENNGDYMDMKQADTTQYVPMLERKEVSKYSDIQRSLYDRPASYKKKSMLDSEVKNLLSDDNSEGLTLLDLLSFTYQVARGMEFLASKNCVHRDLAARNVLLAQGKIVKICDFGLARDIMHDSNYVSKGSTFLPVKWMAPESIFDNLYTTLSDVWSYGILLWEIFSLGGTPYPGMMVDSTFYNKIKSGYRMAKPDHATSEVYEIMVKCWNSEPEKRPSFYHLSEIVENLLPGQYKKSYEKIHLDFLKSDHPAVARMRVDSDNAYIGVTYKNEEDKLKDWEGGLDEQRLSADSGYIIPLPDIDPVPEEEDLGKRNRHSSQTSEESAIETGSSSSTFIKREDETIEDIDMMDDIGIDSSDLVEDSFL

The compound `Cc1ccc(C(=O)Nc2ccc(Cl)cc2)cc1C#Cc1cc(-c2cnn(C)c2)cnc1N` had an MRT inf in series [1] of 2.3 h. The inhibition in series [2] amounted to 0%; in series [3], 82.1%; in series [4], 30.9%; in [6], 10.8%; in series [7], 8%; in series [8] it was 23.2%. Besides, the inhibition in [9] turned out to be 77.6%; in series [10] it was 16.2%; in series [12] it was 20.7%; in [13], 0%; in series [14], 98.3%; in series [17], 0%. In addition, the inhibition in series [18] is 6.6%; in [19], 0%; in [20] it was 92.6%. Moreover, the IC50 in [5] is more than 40 µM; in series [11], more than 1 µM; in [16], more than 1 µM. This compound gave a bioavailability in [15] of 34.8%.
